# Laboratory results as given in ChEMBL document CHEMBL4152210, “Design, synthesis, anti-lung cancer activity, and chemosensitization of tumor-selective MCACs based on ROS-mediated JNK pathway activation and NF-κB pathway inhibition” (Eur J Med Chem, 2018).
# Calls of active or inactive are those of the source. The rule behind the calls is not given here.
# Experiments:
# A549 [1] = test: Induction of apoptosis in human A549 cells at 10 uM preincubated with NAC for 1 hr followed by compound addition and measured after 24 hrs by Annexin V-FITC/propidium iodide staining based flow cytometric analysis; assay type: functional, cell-based
# Method in brief: (§1)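 A549 treated 24 h at 1, 5 or 10 µM, with BMS345541 20 µM as control. Inhibitor arms pretreated 1 h with NAC (5 mM) or SP600125 (10 µM) before 10 µM. Cells harvested with EDTA-free trypsin, stained with FITC Annexin V and PI for 15 min at room temperature in the dark, analysed by flow cytometry.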
# [2] = Selectivity index, ratio of IC50 for human HL7702 cells to IC50 for human A549 cells; assay type: toxicity
# Method in brief: (§2)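 Selectivity index taken as the logarithm of the ratio of the HL7702 IC50 to the cancer-line IC50. […] Not calculated when an IC50 was lacking.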
# [3] = Selectivity index, ratio of IC50 for human HL7702 cells to IC50 for human NCI-H1975 cells; assay type: toxicity; method in brief: as §2
# [4] = Selectivity index, ratio of IC50 for human HL7702 cells to IC50 for human NCI-H1650 cells; assay type: toxicity; method in brief: as §2
# [5] = target: Mitogen-activated protein kinase 8/9 (Homo sapiens) (UniProt P45983+P45984); test: Induction of JNK 1/2 phosphorylatyion in human A549 cells after 6 hrs by Western blot analysis; assay type: cell-based
# Chain of Mitogen-activated protein kinase 8/9 (Homo sapiens) (P45983 whole entry, looked up): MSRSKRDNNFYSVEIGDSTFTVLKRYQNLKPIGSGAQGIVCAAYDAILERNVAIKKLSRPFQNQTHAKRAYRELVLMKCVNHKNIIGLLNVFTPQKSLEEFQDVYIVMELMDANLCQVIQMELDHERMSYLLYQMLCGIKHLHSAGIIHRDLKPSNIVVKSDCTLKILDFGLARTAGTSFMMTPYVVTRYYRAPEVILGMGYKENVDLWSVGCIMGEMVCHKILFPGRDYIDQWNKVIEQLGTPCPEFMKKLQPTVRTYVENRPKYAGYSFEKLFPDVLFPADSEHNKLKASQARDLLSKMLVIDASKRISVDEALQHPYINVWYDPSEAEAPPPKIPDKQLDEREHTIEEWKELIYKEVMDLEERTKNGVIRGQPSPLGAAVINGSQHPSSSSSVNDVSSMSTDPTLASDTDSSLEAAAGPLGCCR
# Chain of Mitogen-activated protein kinase 8/9 (Homo sapiens) (P45984 whole entry, looked up): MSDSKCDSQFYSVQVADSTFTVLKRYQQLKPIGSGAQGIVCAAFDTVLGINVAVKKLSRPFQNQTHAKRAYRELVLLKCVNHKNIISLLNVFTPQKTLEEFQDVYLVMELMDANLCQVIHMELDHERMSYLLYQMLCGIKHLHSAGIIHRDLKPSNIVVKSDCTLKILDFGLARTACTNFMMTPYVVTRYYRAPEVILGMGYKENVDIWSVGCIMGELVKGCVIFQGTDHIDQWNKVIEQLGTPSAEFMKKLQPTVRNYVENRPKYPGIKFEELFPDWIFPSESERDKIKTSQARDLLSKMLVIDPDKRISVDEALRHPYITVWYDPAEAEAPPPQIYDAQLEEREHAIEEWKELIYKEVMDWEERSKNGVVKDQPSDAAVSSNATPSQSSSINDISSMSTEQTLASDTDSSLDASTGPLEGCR
# Method in brief: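 A549 exposed at 10 µM for varying times, or at various concentrations for 6 h. Inhibition arms pretreated 1 h with SP600125 (10 µM) or NAC (5 mM) before 10 µM for 6 h. Lysates run on 10% SDS-PAGE and transferred to PVDF. p-JNK probed, GAPDH as loading control.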
# A549 [6] = test: Cell cycle arrest in human A549 cells assessed as increase in accumulation at G2/M phase after 10 hrs by propidium iodide staining based flow cytometric analysis; assay type: functional
# Method in brief: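 A549 (6 × 10^5 per 60 mm dish, overnight) treated at 1, 5 or 10 µM for 10 h, with BMS345541 (20 µM) as positive control. Trypsinized, fixed in ice-cold 70% ethanol at −20 °C for 30 min, treated with RNase A, stained with 50 µg/mL PI, analysed by flow cytometry.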
# A549 [7] = test: Induction of ROS generation in human A549 cells at 10 uM preincubated with NAC for 1 hr followed by compound addition and measured after 9 hrs by DCFDA staining based flow cytometric analysis; assay type: functional, cell-based
# Method in brief: (§3)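 A549 (6 × 10^5 per 60 mm dish) exposed to 10 µM over a time course up to 12 h, or at 1, 5 or 10 µM for 9 h. Optional NAC (5 mM) pretreatment for 1 h before 10 µM for 9 h. Cells loaded with DCF-DA (10 µM) for 30 min at 37 °C in the dark, washed, and read by flow cytometry.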
# A549 [8] = test: Induction of ROS generation in human A549 cells at 10 uM after 12 hrs by DCFDA staining based flow cytometric analysis; assay type: functional, cell-based; conditions: in the assay text read “after 9 hrs” for “after 12 hrs”; method in brief: as §3
# A549 [9] = test: Chemosensitization activity in human A549 cells assessed as inhibition of clonogenic growth at 0.25 uM in presence of 3 uM cisplatin incubated for 2 days followed by replacement of growth media and measured after 8 days by crystal violet staining-based assay relative to control; assay type: functional
# Method in brief: (§4)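 A549 seeded at 1000 cells per well in 6-well plates, exposed to drug alone or combined with cisplatin or 5-Fu over a concentration series. Drug-containing medium replaced after 2 days. After a further 8 days, fixed with 1% methanol/1% formaldehyde and stained with 0.5% crystal violet. Percent inhibition at each concentration calculated relative to control.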
# NCI-H460 = test: Cytotoxicity against human H460 cells assessed as reduction in cell viability after 72 hrs by MTT assay; assay type: functional, cell-based; conditions: NCI-H460, 72 h
# Method in brief: (§5)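 Cells in RPMI 1640 with 10% heat-inactivated FBS and penicillin/streptomycin at 37 °C, 5% CO2. Seeded at 4000 per well, adhered overnight, then exposed to graded compound concentrations in triplicate wells for 72 h. MTT (5 mg/mL stock) added for 4 h, dissolved in DMSO, A490 read. IC50 is the concentration reducing viability by 50% versus untreated control.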
# A549 [10] = test: Chemosensitization activity in human A549 cells assessed as inhibition of clonogenic growth at 0.5 uM in presence of 0.74 uM cisplatin incubated for 2 days followed by replacement of growth media and measured after 8 days by crystal violet staining-based assay relative to control; assay type: functional; method in brief: as §4
# A549 [11] = test: Induction of apoptosis in human A549 cells at 10 uM pretreated with 5 mM NAC for 1 hr followed by compound addition and measured after 24 hrs by Annexin V-FITC/propidium iodide staining based flow cytometric analysis; assay type: functional, cell-based; method in brief: as §1
# NCI-H1650 = test: Cytotoxicity against human NCI-H1650 cells assessed as reduction in cell viability after 72 hrs by MTT assay; assay type: functional, cell-based; conditions: NCI-H1650, 72 h; method in brief: as §5
# A549 [12] = test: Induction of apoptosis in human A549 cells assessed as increase in Bax level at 1 to 10 uM after 24 hrs by Western blot analysis; assay type: functional, cell-based
# Method in brief: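 A549 treated at 1, 5 or 10 µM, or with BMS345541 (20 µM), for 24 h. Cleaved PARP and Bax detected by western blot (10% SDS-PAGE, PVDF, 5% milk block, HRP secondary).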
# [13] = target: T1, NF-kappa-B inhibitor alpha (Homo sapiens) (UniProt P25963); test: Inhibition of TNF-alpha induced IkappaBalpha degradation in human A549 cells at 1 to 10 uM preincubated for 1 hr followed by TNF-alpha addition and measured after 15 mins by Western blot analysis; assay type: cell-based
# T1 sequence (whole entry): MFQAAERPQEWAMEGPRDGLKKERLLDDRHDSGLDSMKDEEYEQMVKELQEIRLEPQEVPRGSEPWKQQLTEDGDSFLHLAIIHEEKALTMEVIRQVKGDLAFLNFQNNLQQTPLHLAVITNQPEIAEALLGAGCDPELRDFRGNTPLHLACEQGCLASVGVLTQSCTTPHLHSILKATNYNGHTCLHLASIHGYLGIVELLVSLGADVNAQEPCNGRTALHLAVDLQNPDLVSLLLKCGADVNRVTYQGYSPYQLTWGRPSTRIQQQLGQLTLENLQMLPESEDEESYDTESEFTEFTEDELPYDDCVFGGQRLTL
# Method in brief: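 A549 preincubated 1 h at 1, 5 or 10 µM, or with BMS345541 (20 µM), then stimulated with TNFα (1 ng/mL) for 15 min. NAC arm: 5 mM NAC for 1 h, then 10 µM for 1 h. IκBα detected by western blot, GAPDH as loading control.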
# A549 [14] = test: Anticlonogenic activity against human A549 cells assessed as inhibition of clonogenic growth at 1 uM incubated for 2 days followed by replacement of growth media and measured after 8 days by crystal violet staining-based assay relative to control; assay type: functional; method in brief: as §4
# [15] = Selectivity index, ratio of IC50 for human HL7702 cells to IC50 for human H460 cells; assay type: toxicity; method in brief: as §2
# A549 [16] = test: Induction of apoptosis in human A549 cells assessed as increase in caspase-3 level after 24 hrs by Western blot analysis; assay type: functional, cell-based
# A549 [17] = test: Anticlonogenic activity against human A549 cells assessed as inhibition of clonogenic growth at 0.25 uM incubated for 2 days followed by replacement of growth media and measured after 8 days by crystal violet staining-based assay relative to control; assay type: functional; method in brief: as §4
smiles,measurement,setting,value
COc1cc(/C=C2\CN(C)C/C(=C\c3cc(OC)c(OC)c(OC)c3)C2=O)cc(OC)c1OC,Activity,A549 [1],inactive
same,log(RatioIC50),[2],1.19
same,log(RatioIC50),[3],1.42
same,log(RatioIC50),[4],1.25
same,Activity,[5],Dose-dependent effect
same,Activity,A549 [6],Dose-dependent effect
same,Activity,A549 [7],inactive
same,Activity,A549 [8],Dose-dependent effect
same,inhibition (INH),A549 [9],57%
same,IC50,NCI-H460,1000 nM
same,inhibition (INH),A549 [10],82%
same,Activity,A549 [11],inactive
same,IC50,NCI-H1650,1500 nM
same,Activity,A549 [12],Active
same,inhibition,[13],Active
same,inhibition at 1 µM,A549 [14],44%
same,log(RatioIC50),[15],1.42
same,Activity,A549 [16],Dose-dependent effect
same,inhibition at 0.25 µM,A549 [17],2 to 11%
